Data: paper PMC2754715 (Chemical biology & drug design, 2009)

Tests used:
THP-1 cells = assay: Cytotoxicity; format: cell-based, human; details: at concentrations active in the TNF-α secretion assay
Solubility = format: physicochemical
LITAF = assay: Western blot of LITAF expression in cells; format: cell-based; details: Figure 6
Mouse plasma stability = format: in vitro ADME
[1] = tested on: LPS-induced lethality in mice; assay: LPS-induced endotoxic shock model; format: in vivo; details: for Protection from lethal dose of LPS (mortality/morbidity): 40 mg/kg ip pretreatment, 24 h observation
Outline: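 C57 mice (8–12 weeks, 20–25 g, n = 8) get test compound i.p., then immediately a lethal i.p. LPS challenge. D-galactosamine (40 μg/g, as 4 μg/μL in DMSO) and E. coli LPS (0.25 μg/mouse, in 0.1 mL PBS with 1% BSA) are injected i.p. Controls get DMSO, then LPS. Mortality and morbidity are checked hourly for 24 h.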

Caco-2 = Caco-2 permeability; format: in vitro ADME
[2] = Chemical stability in aqueous buffer; format: physicochemical
[3] = tested on: TNF-α secretion by LPS-stimulated THP-1 cells; assay: TNF-α secretion assay in LPS-stimulated THP-1 cells; format: cell-based, human; details: for Suppression of TNF-α secretion (in words): 50 μg/ml, Figure 2; for inhibition at 100 µg/mL: Homo sapiens, THP-1, read-out: % Inhibition of TNF-α secretion
Outline: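 THP-1 cells (RPMI-1640 with 0.05 mM 2-mercaptoethanol, 2 mM glutamine, 10% FBS) plated in log phase at 4 × 10^5/well. After 24 h, 50 nM PMA is added with test compound; after 24 h more, medium is replaced with compound-only medium. After 24 h, LPS 10 μg/ml is added, supernatants taken at 2 h, and human TNF-α measured by ELISA against the kit standard curve. Run in triplicate; % inhibition.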

[4] = Preliminary pharmacokinetic evaluation; format: in vivo, mice; details: for half-life: mouse, in vivo
[5] = tested on: TNF-α release from NIH3T3 cells; details: cited from earlier work
TNF-α release in mice = details: cited from earlier work
[6] = tested on: DYRK1A (dual-specificity tyrosine-phosphorylated and regulated kinase 1A); details: kinase selectivity screening; cited from earlier work
IκB kinase (IKK) = details: kinase selectivity screening; cited from earlier work
[7] = tested on: MAPKAP-K3 (MAPK-activated protein kinase 3); details: kinase selectivity screening; cited from earlier work
[8] = tested on: PRAK (p38-regulated/activated kinase); details: kinase selectivity screening; cited from earlier work
Aurora B = details: kinase selectivity screening; cited from earlier work

COC1=CC(=O)O[C@@H](/C=C/c2ccccc2)C1 [Compound 1, kavain]
Cytotoxicity (THP-1 cells): did not show any cytotoxicity
solubility (Solubility; PBS buffer, pH 7, aqueous buffer): > 500 µM
Solubility (in words) (Solubility; pH 7): highly soluble
LITAF expression (LITAF): evidently do not
Mouse plasma stability, remaining (Mouse plasma stability; at 2h, 5 μM dose): 99% remaining at 2h (5 μM dose)
Stability in plasma (in words) (Mouse plasma stability; mouse plasma): good chemical stability
Protection from lethal dose of LPS (mortality/morbidity) [1]: no mortality or overt morbidity observed for at least 24 hours
Caco-2 permeability, Papp(B→A)/Papp(A→B) (Caco-2): Papp(B→A)/Papp(A→B)=0.7
Cell permeability (in words) (Caco-2; Caco-2 assay): high level of cell permeability
Chemical stability (in words) ([2]; aqueous buffer): good chemical stability
Chemical Stability, degradation ([2]; at 1 hr, pH=7): <10% degradation at 1 hr, pH=7
Suppression of TNF-α secretion (in words) [3]: reproducibly active
inhibition at 100 µg/mL [3]: 98%
Clearance (in words) ([4]; following dosing, mice): rapidly cleared
half-life ([4]; iv, 1 mg/kg): < 15 min
half-life ([4]; po, 10 mg/kg): < 40 min

COC1=CC(=O)O[C@@H](CCc2ccccc2)C1 [Compound 2, dihydrokavain]
Cytotoxicity (THP-1 cells): did not show any cytotoxicity
Inhibition of TNF-α release (in words) [5]: lower activity
Survival rate at 24 h ([1]; 40 mg/Kg ip pretreatment): 30%
Delay in time of death compared to vehicle treated animals ([1]; 40 mg/Kg ip, animals that died): about a two hour delay
Protection from lethal dose of LPS (mortality/morbidity) [1]: only partially protected
Inhibition of TNF-α release in mice (in words) (TNF-α release in mice): most potent inhibitor
Suppression of TNF-α secretion (in words) [3]: reproducibly active
% Inhibition of TNF-α secretion ([3]; LPS-treated THP-1 cells, 100 μg/ml, replicates in parentheses): 95 (3) %

COC1=CC(=O)O[C@@H](CCc2ccc3c(c2)OCO3)C1 [Compound 3, dihydromethysticin]
Suppression of TNF-α secretion (in words) [3]: essentially inactive
Suppression of TNF-α secretion (in words) ([3]; listed as dihydromethysticin): inactivity
inhibition at 100 µg/mL [3]: 37%

COC1=CC(=O)O[C@@H](/C=C/c2ccc3c(c2)OCO3)C1 [Compound 4, methysticin]
Suppression of TNF-α secretion (in words) [3]: essentially inactive
Suppression of TNF-α secretion (in words) ([3]; listed as methysticin): inactivity
inhibition at 100 µg/mL [3]: 43%

COc1ccc(C=CC(=O)c2c(O)cc(OC)cc2OC)cc1 [Compound 8, flavokavain A]
Inhibition of DYRK1A [6]: inhibits
Inhibition of IKK (IκB kinase (IKK)): inhibits
Inhibition of MAPKAP-K3 [7]: inhibits
Inhibition of PRAK [8]: inhibits
Inhibition of Aurora B (Aurora B): inhibits

COC1=CC(=O)OC(c2ccc(-c3ccccc3)cc2)C1 (stereo not drawn) [Compound 15, 6-(Biphenyl-4-yl)-4-methoxy-5,6-dihydro-2H-pyran-2-one]
inhibition at 100 µg/mL [3]: -9%

COC(=O)/C=C(\CC(O)c1ccc(-c2ccccc2)cc1)OC (stereo not drawn) [Compound 16, (E)-Methyl 5-(biphenyl-4-yl)-5-hydroxy-3-methoxypent-2-enoate]
LITAF expression (LITAF): nearly ablated LITAF expression
Suppression of TNF-α secretion [3]: ≥ 50%
Dose response of TNF-α secretion suppression ([3]; Figure 5): dose-responsive manner
inhibition at 100 µg/mL [3]: 58%

COc1cc2c(cc1O)CC[n+]1cc3c(OC)c(OC)ccc3cc1-2.[I-] [Jatrorrhizine iodide]
Protection from lethal dose of LPS (mortality/morbidity) [1]: render mice immune to endotoxic shock-mediated death
Health of surviving animals ([1]; 40 mg/kg ip, after 24h): poor health
